Assay results taken from ChEMBL document CHEMBL5236549, “Discovery of 2-Sulfinyl-Diazabicyclooctane Derivatives, Potential Oral β-Lactamase Inhibitors for Infections Caused by Serine β-Lactamase-Producing Enterobacterales” (J Med Chem, 2021).

Key:
Klebsiella pneumoniae [1] = test: Antibacterial activity against Klebsiella pneumoniae SR201325 assessed as reduction in bacterial growth by measuring minimum […] concentration incubated for 16 to 24 hrs by CLSI based two-fold serial dilution method; format: functional; settings: time 16-24 hrs
Procedure, shortened: (§1)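 Inhibitor twofold serially diluted in cation-adjusted Mueller Hinton broth containing ceftibuten 1 μg/mL. About 5 × 10⁴ cfu/well, 35 °C for 16−20 h. […] N = 1.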

[2] = Stability of the compound in phosphate buffer at pH 7.0 assessed as parent compound remaining at 40 degreeC measured after 16 hrs; format: physicochemical; settings: read-out: Stability
Procedure, shortened: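 Compound held in pH 7.0 phosphate buffer at 40 °C for 16 h; amount remaining reported as %.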

Enterobacter cloacae [3] = test: Antibacterial activity against Enterobacter cloacae SR36276 assessed as reduction in bacterial growth by measuring minimum […] concentration incubated for 16 to 20 hrs by CLSI based two-fold serial dilution method; settings: time 16-20 hrs
Klebsiella pneumoniae [4] = test: Antibacterial activity against Klebsiella pneumoniae SR09635 assessed as inhibition of bacterial growth incubated for 16 to 20 hrs by CLSI based two-fold serial dilution method
[5] = Half life in mouse at 10 mg/kg,iv by LC/MS/MS analysis; format: ADME, organism-based; settings: in vivo
Procedure, shortened: (§2)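 After iv dosing, T1/2 taken as ln 2/kel, with kel from the slope of the log concentration–time profile. Plasma levels measured by LC/MS/MS with an external standard.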

Klebsiella pneumoniae [6] = test: Antibacterial activity against Klebsiella pneumoniae SR200263 assessed as reduction in bacterial growth by measuring minimum […] concentration incubated for 16 to 20 hrs by CLSI based two-fold serial dilution method; settings: time 16-20 hrs
[7] = Total clearance in rat at 1 mg/kg,iv by LC/MS/MS analysis; format: ADME, organism-based; settings: in vivo
Procedure, shortened: (§3)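 Intravenous dosing (mouse 10, rat 1, dog 5, monkey 5 mg/kg); plasma quantified by LC/MS/MS after methanol precipitation with external standard; AUC by linear trapezoidal approximation; CLtot = dose/AUC.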

Klebsiella pneumoniae [8] = test: Antibacterial activity against Klebsiella pneumoniae SR100758 assessed as reduction in bacterial growth by measuring minimum […] concentration incubated for 16 to 24 hrs by CLSI based two-fold serial dilution method; format: functional; settings: time 16-24 hrs; procedure, shortened: as §1
[9] = Half life in rat at 1 mg/kg,iv by LC/MS/MS analysis; format: ADME, organism-based; settings: in vivo; procedure, shortened: as §2
Enterobacter cloacae [10] = test: Antibacterial activity against Enterobacter cloacae SR100108 assessed as reduction in bacterial growth by measuring minimum […] concentration incubated for 16 to 20 hrs by CLSI based two-fold serial dilution method; settings: time 16-20 hrs
Escherichia coli [11] = test: Antibacterial activity against Escherichia coli ATCC SR09613 assessed as inhibition of bacterial growth incubated for 16 to 20 hrs by CLSI based two-fold serial dilution method
Klebsiella pneumoniae [12] = test: Antibacterial activity against Klebsiella pneumoniae SR200487 assessed as reduction in bacterial growth by measuring minimum […] concentration incubated for 16 to 20 hrs by CLSI based two-fold serial dilution method; settings: time 16-20 hrs
[13] = Inhibition of bacterial beta-lactamase CMY-2 using nitrocefin as substrate incubated for 20 mins; set-up: species or system Bacteria
Procedure, shortened: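 Nitrocefin hydrolysis read by absorbance. Enzyme titrated to give about 0.2 absorbance change over the no-enzyme control. Enzyme added to nitrocefin (final 50 μg/mL) plus inhibitor, no preincubation, read after 20 min at 35 °C. IC50 is 50% reduction of hydrolysis. N = 1.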

[14] = Total clearance in dog at 5 mg/kg,iv by LC/MS/MS analysis; format: ADME, organism-based, Canis lupus familiaris; settings: in vivo; procedure, shortened: as §3
Klebsiella pneumoniae [15] = test: Antibacterial activity against Klebsiella pneumoniae SR100758 assessed as inhibition of bacterial growth incubated for 16 to 24 hrs by CLSI based two-fold serial dilution method; format: functional; settings: time 16-24 hrs
Procedure, shortened: (§4)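 CLSI broth microdilution in cation-adjusted Mueller Hinton broth, twofold serial dilutions, about 5 × 10⁴ cfu/well from OD625, 35 °C for 16−20 h. MIC is the lowest concentration with no visible growth.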

Klebsiella pneumoniae [16] = test: Antibacterial activity against Klebsiella pneumoniae ATCC BAA1705 assessed as reduction in bacterial growth by measuring minimum potentiating concentration incubated for 16 to 20 hrs by CLSI based two-fold serial dilution method; settings: time 16-20 hrs
Klebsiella pneumoniae [17] = test: Antibacterial activity against Klebsiella pneumoniae SR200487 assessed as inhibition of bacterial growth incubated for 16 to 24 hrs by CLSI based two-fold serial dilution method; format: functional; settings: time 16-24 hrs; procedure, shortened: as §4
Klebsiella pneumoniae [18] = test: Antibacterial activity against Klebsiella pneumoniae SR09603 assessed as reduction in bacterial growth by measuring minimum […] concentration incubated for 16 to 20 hrs by CLSI based two-fold serial dilution method; settings: time 16-20 hrs
Escherichia coli [19] = test: Antibacterial activity against Escherichia coli ATCC SR34100 assessed as inhibition of bacterial growth incubated for 16 to 20 hrs by CLSI based two-fold serial dilution method
Enterobacter cloacae [20] = test: Antibacterial activity against Enterobacter cloacae SR200030 assessed as reduction in bacterial growth by measuring minimum […] concentration incubated for 16 to 24 hrs by CLSI based two-fold serial dilution method; format: functional; settings: time 16-24 hrs; procedure, shortened: as §1
Escherichia coli [21] = test: Antibacterial activity against Escherichia coli ATCC SR34100 assessed as reduction in bacterial growth by measuring minimum […] concentration incubated for 16 to 24 hrs by CLSI based two-fold serial dilution method; format: functional; settings: time 16-24 hrs
Procedure, shortened: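 MPC₁ by broth microdilution: twofold serial dilutions of inhibitor in cation-adjusted Mueller Hinton broth containing ceftibuten at 1 μg/mL. Inoculum about 5 × 10⁴ cfu/well final, set from OD625. Incubation at 35 °C for 16−20 h. […] N = 1.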

[22] = Total clearance in monkey at 5 mg/kg,iv by LC/MS/MS analysis; format: ADME, organism-based, Macaca mulatta; settings: rhesus monkey, in vivo; procedure, shortened: as §3
Klebsiella pneumoniae [23] = test: Antibacterial activity against Klebsiella pneumoniae SR09603 assessed as inhibition of bacterial growth incubated for 16 to 20 hrs by CLSI based two-fold serial dilution method
[24] = AUC in monkey at 5 mg/kg,iv by LC/MS/MS analysis; format: ADME, organism-based, Macaca mulatta; set-up: dose 5 mg/kg, route iv; settings: rhesus monkey, in vivo
Procedure, shortened: (§5)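 Plasma of the parent acid measured by LC/MS/MS (methanol precipitation, positive ESI, external standard); oral values follow prodrug dosing (rat fed, dog and monkey fasted). AUC from 0 h to last time point by linear trapezoid; F from oral AUC versus iv AUC of the parent. N = 2 (rat, dog), N = 3 (monkey, mouse).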

[25] = AUC in dog at 5 mg/kg,iv by LC/MS/MS analysis; format: ADME, organism-based, Canis lupus familiaris; set-up: dose 5 mg/kg, route iv; settings: in vivo; procedure, shortened: as §5
Klebsiella pneumoniae [26] = test: Antibacterial activity against Klebsiella pneumoniae ATCC BAA1705 assessed as inhibition of bacterial growth incubated for 16 to 20 hrs by CLSI based two-fold serial dilution method
Enterobacter cloacae [27] = test: Antibacterial activity against Enterobacter cloacae SR36276 assessed as inhibition of bacterial growth incubated for 16 to 20 hrs by CLSI based two-fold serial dilution method

SMILES: C[S@@+]([O-])[C@@H]1CC[C@@H]2CN1C(=O)N2O[C@H](F)C(=O)[O-].[Na+]
- MPC (Klebsiella pneumoniae [1]): 2 µg/mL
- remaining at 16 h [2]: 95%
- MPC (Enterobacter cloacae [3]): 2 µg/mL
- MIC (Klebsiella pneumoniae [4]): 32 µg/mL
- half-life [5]: 24 min
- MPC (Klebsiella pneumoniae [6]): 0.125 µg/mL
- clearance [7]: 27 mL/min/kg
- MPC (Klebsiella pneumoniae [8]): 0.25 µg/mL
- half-life [9]: 12 min
- MPC (Enterobacter cloacae [10]): 1 µg/mL
- MIC (Escherichia coli [11]): 32 µg/mL
- MPC (Klebsiella pneumoniae [12]): 0.5 µg/mL
- IC50 [13]: 28 nM
- clearance [14]: 4.3 mL/min/kg
- MIC (Klebsiella pneumoniae [15]): > 32 µg/mL
- MPC (Klebsiella pneumoniae [16]): 0.063 µg/mL
- MIC (Klebsiella pneumoniae [17]): > 32 µg/mL
- MPC (Klebsiella pneumoniae [18]): 0.125 µg/mL
- MIC (Escherichia coli [19]): 32 µg/mL
- MPC (Enterobacter cloacae [20]): 4 µg/mL
- MPC (Escherichia coli [21]): 0.125 µg/mL
- clearance [22]: 6.15 mL/min/kg
- MIC (Klebsiella pneumoniae [23]): 32 µg/mL
- AUC [24]: 13800 ng·h/mL
- AUC [25]: 19400 ng·h/mL
- MIC (Klebsiella pneumoniae [26]): 32 µg/mL
- MIC (Enterobacter cloacae [27]): > 32 µg/mL
